Here are results for two compounds from ChEMBL document CHEMBL3822452, “Polyphenolic compounds with anti-tumour potential from Corchorus olitorius (L.) Tiliaceae, a Nigerian leaf vegetable” (2016).

In experiment [1] the test system is HeLa. The experiment can be described thus: Cytotoxicity against human HeLa cells assessed as cell viability at 800 uM after 48 hrs by alamar blue assay relative to control. The experiment is classed as functional. Conditions: read-out: Activity. Put shortly:
(§1)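 HeLa cells in MEM with 10% FBS, 1% NEAA, 2 mM glutamine and 1% antibiotic-antimycotic were seeded at 1 x 10^5 cells/ml and grown 24 h at 37°C, 5% CO2. They were exposed 48 h to compound serially diluted in growth medium, in duplicate wells. Alamar Blue was added for 3 h, then 30 min at room temperature, and fluorescence read at ex 544/em 590 nm. Values are % of DMSO-only control, means ± SEM, with ANOVA and Dunnett's test.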
A general note: The colour change of resazurin is a common sign of viable cells or microbes.

Experiment [2] deals with HeLa. Kind of experiment: Cytotoxicity against human HeLa cells assessed as cell viability at 1600 uM after 48 hrs by alamar blue assay relative to control. The following applies: read-out: Activity. The experiment is classed as functional. A digest of the protocol:
as §1

The test system of another experiment is NCI-H460. The experiment can be described thus: Cytotoxicity against human H460 cells assessed as reduction in cell viability after 48 hrs by alamar blue assay. The experiment is classed as functional, cell-based.
Another experiment relates to PC-3. Kind of experiment: Cytotoxicity against human PC3 cells assessed as reduction in cell viability after 48 hrs by alamar blue assay. Type of experiment: functional, cell-based.
Experiment [3] concerns HeLa. The experiment can be described thus: Cytotoxicity against human HeLa cells assessed as loss of cells after 48 hrs by inverted microscopic analysis. The experiment is classed as functional, cell-based. Put shortly: (§2)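 HeLa cultures were treated 48 h with increasing compound concentrations in growth medium, with controls given growth medium only. Bright-field images were then taken on an inverted microscope at x10 and examined for cell loss and rounding of remaining cells.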

In experiment [4] the test system is HeLa. The experiment can be described thus: Cytotoxicity against human HeLa cells assessed as cell rounding after 48 hrs by inverted microscopic analysis. The experiment is classed as functional, cell-based. Put shortly:
as §2

The source made the active and inactive calls. The calls are words filed in the database; no cut-off is given here.

`COc1cc(/C=C/C(=O)OC(=O)/C=C/c2ccc(O)c(OC)c2)ccc1O`: in the experiment on HeLa [1], the viability at 800 µM is 22.3%. Also, the viability at 1600 µM in the experiment on HeLa [2] worked out at 5.3%. Besides, the outcome in the experiment with NCI-H460 and in the experiment on PC-3 was inactive. Moreover, the Activity result in the experiment with HeLa [3] and in the experiment with HeLa [4] was “Dose-dependent effect” throughout.

On to `COC(=O)[C@@]1(OC(=O)/C=C/c2ccc(O)c(O)c2)C[C@@H](O)[C@@H](OC(=O)/C=C/c2ccc(O)c(O)c2)[C@H](OC(=O)/C=C/c2ccc(O)c(O)c2)C1`, for which the viability at 800 µM with HeLa [1] amounted to 71%. Also, in the experiment with HeLa [2], the viability at 1600 µM was found to be 19.6%. The outcome in the experiment on NCI-H460 and in the experiment with PC-3 was inactive. Also, the Activity entry in the experiment with HeLa [3] and with HeLa [4] was “Dose-dependent effect” in each case.
